In series [1] the target is Voltage-gated inwardly rectifying potassium channel KCNH2 (Homo sapiens, UniProt Q12809).
Series [2] deals with N2a. The series is described as follows: Anti-synaptotoxic activity against mouse Neuro-2a cells assessed as inhibition of amyloid beta (1 to 42)-induced cytotoxicity by MTT-based Trafficking assay. Format: functional. A general note: Tetrazolium dyes change colour on reduction, which living cells bring about.
The nature of series [3]: Half life in mouse liver microsomes. The class given is ADME, Microsome. For orientation: Microsomes from liver hold many membrane-bound enzymes, among them those of drug oxidation.
The target in series [4] is Sigma intracellular receptor 2 (Homo sapiens, UniProt Q5BJF2). Kind of series: Binding affinity to Sigma 2-receptor (unknown origin).
A short description of series [5]: Ratio of AUC in Brain to AUC in plasma. Format: ADME, cell-free. The note with it: brain and plasma; read-out: Ratio AUC.
Series [6] is described as follows: Ratio of drug level in brain to plasma measured after 24 hrs. Format: ADME, cell-free. To be noted: brain and plasma, read-out: BPR.
A short description of series [7]: Free drug level in plasma. The class given is ADME, cell-free.
Series [8] can be described thus: Prevention of vesicular membrane trafficking in Sprague-Dawley rat neurons assessed as inhibition of amyloid beta oligomer binding to […] receptor pretreated with compounds followed by amyloid beta oligomer challenge and measured after 1 hr by ELISA. The class given is functional, tissue-based. The note with it: neuron. For orientation: ELISA stands for enzyme-linked immunosorbent assay.

Series [9] is described as follows: Cognitive enhancing effect in non-transgenic mouse assessed as swimming length measured after 4 days by Morris Water maze method (reference value: 1797 +/-219 cm). The class given is ADME. To be noted: buffer, 96 h, time 4 day.
The test system of series [10] is Mus musculus. Kind of series: Induction of amyloid beta oligomer release in interstitial brain fluid in iv dosed transgenic hAPP Swe/Ldn mouse. The class given is functional, organism-based. A digest of the protocol:
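Compound given intravenously to live transgenic mice. Microelectrodes coated with antibodies to total Aβ or to Aβ oligomers were inserted into the brain, and soluble Aβ in interstitial fluid was measured minute by minute.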

A short description of series [11]: Cognitive enhancing effect in transgenic hAPP Swe/Ldn mouse assessed as swimming length measured after 1 day by Morris Water maze method (reference value: 3518 +/-138 cm). The class given is ADME. To be noted: buffer, 24 h.
Series [12] can be described thus: Cognitive enhancing effect in transgenic hAPP Swe/Ldn mouse assessed as swimming length measured after 3 days by Morris Water maze method (reference value: 2854 +/-267 cm). The note with it: buffer, 72 h, time 3 day. Format: ADME.
A short description of series [13]: Efflux ratio of apparent permeability from basolateral to apical membrane over apical to basolateral membrane in human Caco2 cells. The class given is ADME, cell-based. The note with it: Caco-2.
Series [14] is described as follows: Cognitive enhancing effect in non-transgenic mouse assessed as swimming length measured after 2 day by Morris Water maze method (reference value: 2666 +/-294 cm). To be noted: buffer, 48 h. The class given is ADME.
Series [15] is described as follows: Cognitive enhancing effect in transgenic hAPP Swe/Ldn mouse assessed as swimming length measured after 2 day by Morris Water maze method (reference value: 3252 +/-329 cm). Format: ADME. To be noted: buffer, 48 h.
The nature of series [16]: Cognitive enhancing effect in non-transgenic mouse assessed as swimming length measured after 1 day by Morris Water maze method (reference value: 3791 +/-150 cm). Format: ADME. The note with it: buffer, 24 h.
Series [17] in a line: Cognitive enhancing effect in transgenic hAPP Swe/Ldn mouse assessed as swimming length measured after 4 days by Morris Water maze method (reference value: 2426 +/-287 cm). Format: ADME. To be noted: buffer, 96 h, time 4 day.
The nature of series [18]: Cognitive enhancing effect in non-transgenic mouse assessed as swimming length measured after 3 days by Morris Water maze method (reference value: 2173 +/-213 cm). The class given is ADME. The note with it: buffer, 72 h, time 3 day.
Series [19] can be described thus: Reversal of amyloid beta oligomer-induced vesicular membrane trafficking in Sprague-Dawley rat neurons pretreated with amyloid beta oligomer for 1 hr followed by compound treatment by ELISA. To be noted: neuron. The class given is functional, tissue-based.
A short description of series [20]: Prevention of vesicular membrane trafficking in Sprague-Dawley rat neurons assessed as inhibition of amyloid beta oligomer binding to […] receptor at 10 uM pretreated with compounds followed by amyloid beta oligomer challenge and measured after 1 hr by ELISA relative to control. Format: functional. To be noted: Neuron.
Series [21] in a line: Cognitive enhancing effect in transgenic hAPP Swe/Ldn mouse assessed as restoration of freezing time measured by Contextual fear conditioning test (reference value: 32 +/-6%). Format: ADME.
Series [22] can be described thus: Improvement in learning and spatial memory in non-transgenic mouse assessed as spontaneous alteration measured by Y-maze method (reference value: 62.6 +/-3.7%). Format: ADME.
Series [23] in a line: Unbound brain-to-plasma concentration ratio measured after 24 hrs. Format: ADME, cell-free. To be noted: brain and plasma, read-out: K(p,uu,brain).
The nature of series [24]: Cognitive enhancing effect in non-transgenic mouse assessed as restoration of freezing time measured by Contextual fear conditioning test (reference value: 52 +/-5%). The class given is ADME.
Series [25] can be described thus: Improvement in learning and spatial memory in transgenic hAPP Swe/Ldn mouse assessed as spontaneous alteration measured by Y-maze method (reference value: 56.1 +/-2.8%). Format: ADME.
A short description of series [26]: Free drug level in brain. Format: ADME, tissue-based.
The nature of series [27]: Reversal of amyloid beta oligomer-induced vesicular membrane trafficking in Sprague-Dawley rat neurons at 1 uM pretreated with amyloid beta oligomer for 1 hr followed by compound treatment by ELISA relative to control. The class given is functional. The note with it: Neuron.

The source made the active and inactive calls.

Data on eight molecules can be found in ChEMBL document CHEMBL4837254, “Discovery of Investigational Drug CT1812, an Antagonist of the Sigma-2 Receptor Complex for Alzheimer's Disease” (ACS Med Chem Lett, 2021).

Sequence of Voltage-gated inwardly rectifying potassium channel KCNH2 (Q12809 whole entry): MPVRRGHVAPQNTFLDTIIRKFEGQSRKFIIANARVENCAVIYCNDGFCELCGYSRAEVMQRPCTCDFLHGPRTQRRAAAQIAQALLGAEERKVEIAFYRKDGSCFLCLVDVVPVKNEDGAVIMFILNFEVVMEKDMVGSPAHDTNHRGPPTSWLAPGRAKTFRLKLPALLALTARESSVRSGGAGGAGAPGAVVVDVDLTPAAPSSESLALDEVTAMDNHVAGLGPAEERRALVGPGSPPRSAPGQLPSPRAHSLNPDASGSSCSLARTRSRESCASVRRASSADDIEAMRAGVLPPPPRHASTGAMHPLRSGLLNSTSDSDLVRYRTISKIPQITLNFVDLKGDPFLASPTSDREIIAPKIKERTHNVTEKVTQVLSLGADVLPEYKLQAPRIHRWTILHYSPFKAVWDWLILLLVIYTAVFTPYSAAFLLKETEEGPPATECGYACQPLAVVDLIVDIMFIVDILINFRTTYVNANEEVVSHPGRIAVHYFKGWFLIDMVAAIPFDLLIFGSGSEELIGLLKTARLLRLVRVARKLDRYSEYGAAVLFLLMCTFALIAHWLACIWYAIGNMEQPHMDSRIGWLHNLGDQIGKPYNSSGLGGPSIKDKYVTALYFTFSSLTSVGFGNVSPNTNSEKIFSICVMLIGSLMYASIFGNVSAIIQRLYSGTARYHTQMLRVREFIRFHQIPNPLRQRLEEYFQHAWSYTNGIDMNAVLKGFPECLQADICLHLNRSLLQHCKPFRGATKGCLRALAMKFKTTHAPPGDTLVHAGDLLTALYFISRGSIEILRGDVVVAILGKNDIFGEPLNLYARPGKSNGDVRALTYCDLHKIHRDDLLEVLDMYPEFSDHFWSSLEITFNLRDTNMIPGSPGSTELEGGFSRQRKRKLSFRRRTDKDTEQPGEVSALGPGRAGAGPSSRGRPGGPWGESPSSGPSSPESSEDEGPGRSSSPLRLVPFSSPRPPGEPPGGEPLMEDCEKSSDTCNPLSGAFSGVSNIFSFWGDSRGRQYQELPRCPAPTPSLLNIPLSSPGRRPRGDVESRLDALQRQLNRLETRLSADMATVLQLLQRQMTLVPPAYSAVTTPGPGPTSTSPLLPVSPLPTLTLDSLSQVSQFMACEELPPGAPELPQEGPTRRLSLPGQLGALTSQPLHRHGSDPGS
Sequence of Sigma intracellular receptor 2 (Q5BJF2 whole entry): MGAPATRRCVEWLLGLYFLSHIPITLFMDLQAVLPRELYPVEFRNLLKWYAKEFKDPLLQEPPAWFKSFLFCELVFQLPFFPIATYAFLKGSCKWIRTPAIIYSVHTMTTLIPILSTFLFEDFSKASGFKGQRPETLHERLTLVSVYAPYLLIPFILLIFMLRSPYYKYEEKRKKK

Take `CC(C)Oc1cc(CCC(C)(C)N2Cc3cccc(F)c3C2)ccc1O`: the EC50 (as a rule, the midpoint of the concentration-response curve) in series [1] was 9600 nM. In addition, the Activity in series [2] is 0.25 µM. In addition, the half-life – broadly, the time needed for the level to fall by half in the phase considered – in series [3] was 4 min. Besides, the Ki (in general, the equilibrium dissociation constant of an inhibitor or competing ligand from its target) in series [4] is 11 nM. Moreover, the Kp in series [5] was found to be 5.64. In [6], the Kp at 24 h stood at 5.4.
For `C[C@H](CCc1ccc(Cl)c(Cl)c1)NCc1ccc(C(F)(F)F)cc1`, the EC50 in series [1] came to 4400 nM. For the same molecule, the Activity in [2] came to 2 µM. The half-life in [3] stood at 33 min. For the same molecule, in series [6], the Kp at 24 h stood at 8.2.
In the case of `C[C@@H](CCc1ccc(Cl)c(Cl)c1)NCc1ccc(C(F)(F)F)cc1`, the EC50 in series [1] came out at 1100 nM. The Activity in series [2] came to 11.7 µM. The same molecule came in with a half-life in series [3] of 53 min. Affinity in series [4] was put at a Ki of 120 nM.
The molecule `COc1cc2c(cc1OC)CN([C@H](C)CCc1ccc(Cl)c(Cl)c1)C2` came in with an EC50 in [1] of 290 nM. In addition, the Activity in [2] stood at 0.7 µM. Also, the half-life in series [3] turned out to be 61 min. Besides, the Ki in series [4] worked out at 0.44 nM.
Take `C[C@H](CCc1ccc(Cl)cc1)NCc1ccc(C(F)(F)F)cc1`: it took 780 nM to reach a half-maximal effect in series [1] (EC50). Besides, in series [2], the Activity was determined as 5.7 µM. This molecule yielded a half-life in [3] of 27 min. For the same molecule, the Kp at 24 h in [6] came to 2.
On to `COc1cc(CC[C@@H](C)N2Cc3cccc(F)c3C2)ccc1O`, for which the Activity in series [2] came out at 0.25 µM. This molecule had a half-life in series [3] of 16 min.
As to `COc1cc(CCC(C)NCc2ccc(C(F)(F)F)cc2)ccc1O` (configuration not stated), the Activity in series [2] came to 2.2 µM.
In the case of `CC(C)(C)Oc1cc(CCC(C)(C)N2Cc3ccc(S(C)(=O)=O)cc3C2)ccc1O`, the figures for the fraction unbound in series [7] and in series [26] were 0.05 and 0.13, respectively. Besides, the EC50 in [8] worked out at 6800 nM; in series [1] it was 26000 nM; in series [19] it was 358 nM. The Activity in [9] was 2008 cm; in series [2], 0.31 µM; in series [11] it was 3230 cm; in [12] it was 1987 cm; in [14], 2739 cm; in [15] it was 2332 cm. For the same molecule, the Activity in series [16] amounted to 3317 cm; in series [17], 1611 cm; in series [18], 2262 cm; in series [21] it was 45%; in series [22] it was 65.3%; in series [24], 51%. Moreover, the Activity in series [25] is listed as 58.5%. The outcome in series [10] was Active. In [3], this molecule gave a half-life of 45 min. This molecule yielded a Ki in series [4] of 8.5 nM. For the same molecule, the efflux ratio (commonly a quotient of directional permeabilities that is used to spot active efflux) in series [13] is 0.95. Also, in [5], the Kp is 2.51. In addition, in series [20], the inhibition (usually the share of the control response that was lost under treatment) at 10 µM was 71%. Also, the Kp uu at 24 h in [23] was 6.75. In [6], the Kp at 24 h was determined as 5.7. For the same molecule, the inhibition at 1 µM in series [27] was determined as 88%.
